Rows were chosen to be rich in hits. Some 3% of all compounds tested hit in one or more screens of this group.
MEKK2 mut-MEK5 = MEK5 binding signal on mutant MEKK2 PB1, primary screen, biochemical, multiplex bead flow cytometry, Alexa488-MEK5. Alexa488-MEK5 binding to MEKK2 mutant. percent response, % at 10 µM. actives 0.35% (n = 290,000); in the data active means percent response above about 24%, passing the limit was not always enough
UCH37 inh = inhibitors of human UCH37 deubiquitinase, primary screen, biochemical, Ub-AMC cleavage, fluorescence; Ubiquitin carboxyl-terminal hydrolase isozyme L5 (Homo sapiens), Q9Y5K5; purified proteasome/UCH37; inhibition, % (concentration not given with the values); actives 0.33% (n = 330,000); AID 588478, 2011;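 active means mean inhibition over replicate wells above about 20%, limit read from the data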;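 further: 0% = compound-free wells with enzyme and 100% = wells lacking proteasome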
Target sequence (Q9Y5K5 whole entry, looked up): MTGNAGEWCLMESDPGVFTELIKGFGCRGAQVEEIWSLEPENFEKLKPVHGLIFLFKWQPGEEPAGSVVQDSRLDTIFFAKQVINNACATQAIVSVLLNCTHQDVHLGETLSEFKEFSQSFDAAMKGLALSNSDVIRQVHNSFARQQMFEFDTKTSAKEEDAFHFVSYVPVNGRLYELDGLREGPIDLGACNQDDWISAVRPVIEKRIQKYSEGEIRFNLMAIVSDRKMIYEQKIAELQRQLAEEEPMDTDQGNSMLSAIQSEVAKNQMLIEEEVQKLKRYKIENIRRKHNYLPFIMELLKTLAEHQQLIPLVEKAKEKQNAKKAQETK
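Material: human UCH37 enzyme supplied as purified proteasome complex / Amount: 0.15 nM proteasome as dispensed / Buffer or medium: pH 7.4 Tris-HCl (50 mM) with ovalbumin, ATP-MgCl2, DTT / Times: preincubation 30 min, reaction 25 min, room temperature / Technique: AMC fluorescence from Ub-AMC cleavage, excitation 355 nm, emission 460 nm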
MEKK2 WT-MEK5 = modulators of MEK5 binding to wildtype MEKK2, primary screen, biochemical, multiplex bead flow cytometry, Alexa488-MEK5; Mitogen-activated protein kinase kinase kinase 2 (Homo sapiens), Q9Y2U5; actives 1.1% (n = 290,000); binding response (% of control), % at 10 µM; AID 1531, 2009; Alexa488-MEK5 binding to MEKK2 WT; actives lie on both sides; in the data active means binding response below about 67% or above about 130%
Apaf-1 inh = inhibitors of human Apaf-1 apoptosome, primary screen, biochemical, DEVD-Rh110 fluorescence, uHTS; reconstituted apoptosome caspase-3 activity; inhibition, % at 20 µM; actives 0.71% (n = 330,000); AID 489030, 2010; active means inhibition of at least 40% at 20 µM;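 further: plate controls were DMSO wells for no effect and DEVD-CHO caspase inhibitor wells for full effect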
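detection = Rh110 fluorescence intensity | test system = biochemical Apaf-1 apoptosome reconstitution | also added = cytochrome c and DEVD-Rh110 substrate | schedule = 30 min plus 50 min, RT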
UBC13 inh = UBC13 polyubiquitin chain formation inhibitors, primary screen, biochemical, TR-FRET, uHTS. Ubiquitin-conjugating enzyme E2 N (Homo sapiens), P61088. inhibition, % at 20 µM. actives 0.47% (n = 330,000). AID 485273, 2010; in the data active means inhibition above about 45%, passing the limit was not always enough
Target sequence (P61088 whole entry, looked up): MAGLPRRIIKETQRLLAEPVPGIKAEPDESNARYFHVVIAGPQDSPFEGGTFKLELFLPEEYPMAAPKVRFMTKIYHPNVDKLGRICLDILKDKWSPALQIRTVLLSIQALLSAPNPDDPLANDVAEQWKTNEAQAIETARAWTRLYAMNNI
MEKK3 PB1 HTS = modulators of MEKK3-MEK5 PB1 binding, primary screen, biochemical, wildtype MEKK3, multiplex bead flow cytometry, Alexa488-MEK5 | Mitogen-activated protein kinase kinase kinase 3 (Homo sapiens), Q99759 | bead-based flow cytometry, Alexa488-MEK5 binding to MEKK3; actives lie on both sides; 0 = blocked by unlabeled MEK5, 100 = vehicle | binding response (% of control), % at 10 µM | actives 1.4% (n = 290,000);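 active means binding response more than 3 SD above or below the average of its plate-row segment, actives on both sides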;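 further: Alexa488 bead fluorescence after subtracting the streptavidin-only scavenger bead signal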
Apaf-1 inh conf = Apaf-1 inhibitors, single-dose retest, confirmation, biochemical, fluorescence, DEVD-Rh110, 20 µM; shares compounds with Apaf-1 inh; reconstituted apoptosome, caspase-3 DEVD-Rh110 fluorescence; inhibition, % at 20 µM; actives 25% (n = 1,800); AID 504614, 2011;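 active means mean inhibition of at least 40% at 20 µM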;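 further: plate controls were DMSO wells for no effect and DEVD-CHO caspase inhibitor control wells for full effect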
Rh110 quench = Rh110 fluorescence interference by putative Apaf-1 inhibitors, confirmation, artefact control for Apaf-1 inhibitor project, biochemical, 20 µM; shares compounds with Apaf-1 inh; quenched caspase reaction; activation (fluorescence interference), % at 20 µM; 1,800 tested, under 10 active; AID 504615, 2011;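 active means signal rise of 40% or more at 20 µM, treated as a fluorescence artifact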
Fluor interf inh = fluorescence interference of Apaf-1 inhibitor hits, dose response, artefact control for Apaf-1 inhibitor project | 460 tested, under 10 active | IC50, µM | fluorescence interference counterscreen, Apaf-1 assay format | shares compounds with Apaf-1 inh | AID 588538, 2011; call rule not given here
UCH37 confirm = retest of human UCH37 deubiquitinase inhibitors, confirmation, biochemical, Ub-AMC cleavage rate, fluorescence; shares compounds with UCH37 inh; Proteasome-bound UCH37; inhibition, % at 20 µM; actives 27% (n = 480); AID 624100, 2012;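 active means average inhibition over replicates above about 50%, so the earlier screening hit is confirmed, limit read from the data; inactive means the rest, counted as false positives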;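 further: based on cleavage rate fitted by regression over a 30 min kinetic read; 0% = proteasome plus Ub-AMC and 100% = Ub-AMC without proteasome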
* hit, by the source's call; · = not tested or not shown; [ ] = another dose, or the depositor's remark.

SMILES	MEKK2 mut-MEK5	UCH37 inh	MEKK2 WT-MEK5	Apaf-1 inh	UBC13 inh	MEKK3 PB1 HTS	Apaf-1 inh conf	Rh110 quench	Fluor interf inh	UCH37 confirm
Cc1cc(C)c(Nc2cc(S(=O)(=O)O)c(N)c3c2C(=O)c2ccccc2C3=O)c(C)c1	-18	34*	77	·	·	94	·	·	·	93*
CCOc1cc(N2CCOCC2)c(OCC)cc1NC(=O)c1ccc(OC)cc1	1	4	102	0	-16	108	·	·	·	·
O=C1C(Nc2cccc(O)c2)=C(N2CCCCC2)C(=O)c2ccccc21	-3	31*	91	88*	-76	98	91*	0	>100	35
COc1cccc(NC(=O)Nc2ccccc2Br)c1	-4	1	103	2	-6	101	·	·	·	·
O=C(CSc1nc(=O)n(CCCN2CCOCC2)c2c1CCC2)Nc1ccc(F)cc1	·	-1	·	3	-1	·	·	·	·	·
CC(C(=O)NC(N)=O)N1C(=O)NC(c2ccccc2)(c2ccccc2)C1=O (stereo not given)	0	3	100	10	7	98	·	·	·	·
Cc1ccc(C(=O)NC2(O)C(=O)c3ccccc3C2=O)cc1C	-3	78*	99	97*	-39	101	93*	-5	>100	61*
CCOC(=O)c1sc(=S)n(CC)c1N	12	52*	105	-14	1	105	·	·	·	25
CN(CCO)C(=O)c1c(NC(=O)c2ccccc2)sc2c1CCCC2	0	·	101	-362	4	105	·	·	·	·
CC(=O)N(N=C1Sc2ccccc2C1=O)c1ccccc1	·	31*	·	·	·	·	·	·	·	19
Cc1c(NC(=O)C(C)OC(=O)c2cccc([N+](=O)[O-])c2)c(=O)n(-c2ccccc2)n1C (stereo not given)	2	1	97	-2	-2	93	·	·	·	·
CCN(CC)CCCNC1=C(Cl)C(=O)c2ccccc2C1=O	2	27*	105	50*	-334	99	65*	4	>100	39
N#C/C(=C\c1ccc(N2CCCCC2)o1)C(N)=O	0	30*	101	10	-395	101	·	·	·	26
CCC1C(=O)N=C(SCC(=O)Nc2ccccc2)NC1=O (stereo not given)	3	0	104	-11	3	110	·	·	·	·
O=[N+]([O-])c1cc(Cl)ccc1N1CCCC1	-7	0	95	11	-15	106	·	·	·	·
CCOC(=O)N1CCN(C2=C(NS(=O)(=O)c3ccc(NC(C)=O)cc3)C(=O)c3ccccc3C2=O)CC1	1	30*	101	83*	-86	96	25	11	·	15
COc1ccc(S(=O)(=O)N(C)C)cc1NC(=O)Cc1ccc(S(=O)(=O)N2CCOCC2)s1	·	-1	·	11	-7	·	·	·	·	·
O=C1C=C(Nc2ccccc2O)c2ccccc2C1=O	-1	81*	102	96*	-323	101	93*	1	>100	85*
COC(=O)c1ccccc1NC(=O)Nc1ccc(C)cn1	0	1	100	-1	-4	103	·	·	·	·
Cc1ccc(C(=O)NC2(C(F)(F)F)NC(=O)N(c3ccc(Cl)cc3)C2=O)cc1 (stereo not given)	-2	4	94	0	24	92	·	·	·	·
CCC(=O)N(C1=C(NC)C(=O)c2ccccc2C1=O)C(C)C	-4	33*	97	69*	-83	105	49*	-1	>100	42
CCOc1cc(C=NNC(=O)c2ccc(C)nc2)cc([N+](=O)[O-])c1O	·	27*	·	·	·	·	·	·	·	24
O=C1NN(c2cccc(Br)c2)C(=O)/C1=C/c1ccc(-c2cc([N+](=O)[O-])ccc2O)o1	-15	31*	29*[inhibitor]	15	-112	36*[inhibitor]	·	·	·	67*
Cc1nc(SCC(=O)NCC2COc3ccccc3O2)c2c(C)c(C)sc2n1 (stereo not given)	·	3	·	20	0	·	·	·	·	·
Cc1ccc(C(C[N+](=O)[O-])c2c(C)[nH]n(-c3ccccc3)c2=O)cc1 (stereo not given)	3	53*	102	93*	-18	102	44*	1	>100	4
CCOC(=O)c1c2c(n(C)c1C)C(=O)C(=O)c1ccc(Br)cc1-2	3	56*	99	96*	-61	92	72*	6	>100	70*
O=C(c1cc(COc2ccc(F)cc2F)on1)N1C[C@H]2CC[C@H]1C2	6	1	103	12	-8	103	·	·	·	·
O=C(CN(Cc1ccccc1F)C(=O)c1csnn1)NC1CCCCC1	2	2	101	-6	-1	97	·	·	·	·
Cc1ccc(SC2=C(Sc3ccc(C)cc3)C(=O)c3ccccc3C2=O)cc1	-11	52*	77	64*	-29	85	32	7	·	29
NC(=S)Nc1cccc2cccnc12	4	3	107	17	-6	107	·	·	·	·

Compound activity from PubChem.
